Assay outcomes as filed in PubChem BioAssay.
KCNK9 block = KCNK9 potassium channel inhibitors, primary screen, HEK293 cells, thallium flux; Potassium channel subfamily K member 9 (Homo sapiens), Q9NPC2; FluxOR thallium flux fluorescence; stronger effect = lower value; B-score at 10 µM; 1.2% of 310,000 active; AID 488922, 2010;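 active means ratio B-score over 3 SD below the library mean, with starting fluorescence within 5 SD of its mean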;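 further: negative B-score means less thallium flux so channel inhibition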
Target sequence (Q9NPC2 whole entry, looked up): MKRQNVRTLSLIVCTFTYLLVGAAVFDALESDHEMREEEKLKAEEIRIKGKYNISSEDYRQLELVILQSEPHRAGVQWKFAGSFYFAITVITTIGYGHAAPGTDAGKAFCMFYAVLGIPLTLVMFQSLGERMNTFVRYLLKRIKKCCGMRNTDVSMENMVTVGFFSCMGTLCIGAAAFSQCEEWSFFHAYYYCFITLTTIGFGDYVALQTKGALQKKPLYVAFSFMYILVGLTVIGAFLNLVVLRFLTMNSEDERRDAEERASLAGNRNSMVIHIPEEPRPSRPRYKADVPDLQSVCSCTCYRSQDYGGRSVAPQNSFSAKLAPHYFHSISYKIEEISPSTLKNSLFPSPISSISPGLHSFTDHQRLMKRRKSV
hERG rescue = hERG rescue from dofetilide block, primary screen, cell-based, CHO-hERG, FluxOR thallium flux, dofetilide IC70. AID 1511, 2009. activation (rescue from dofetilide block), less the hit threshold, % at 10 µM. 0.51% of 310,000 active. dofetilide IC70 present;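 active means activation above the mean of controls blocked by dofetilide plus 5 SD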;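 further: thallium influx through hERG after potassium depolarization seen as dye fluorescence rise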
KCNQ1 act = potentiators or activators of KCNQ1 channel, primary screen, cell-based, thallium flux, high-throughput | Potassium voltage-gated channel subfamily KQT member 1 (Homo sapiens), P51787 | CHO-K1 KCNQ1, thallium flux FluxOR fluorescence; stronger effect = higher value | B-score at 10 µM | 0.35% of 310,000 active | AID 2648, 2010;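 active means fluorescence ratio B-score, a plate-corrected score, at least three library SD, with initial intensity B-score within 5 SD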
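Medium – assay buffer, equal DMSO in all wells · Material – CHO-K1 cell line with stable KCNQ1 potassium channel expression · Signal – kinetic FluxOR thallium fluorescence, 10-s 1-Hz baseline, 110-s post-stimulus read · Compound – single concentration per compound, DMSO matched to controls · Schedule – 37 °C overnight plating, 90-min dark dye load, 20-min compound pretreatment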
KCNQ1 inh = inhibitors of human KCNQ1 channel, primary screen, cell-based, thallium flux, high-throughput. Potassium voltage-gated channel subfamily KQT member 1 (Homo sapiens), P51787. CHO-K1 KCNQ1, FluxOR thallium flux fluorescence; stronger effect = higher value. B-score at 10 µM. 1.3% of 310,000 active;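 active means compounds whose thallium flux B-score, printed positive for inhibition, exceeds three library SD while starting fluorescence stays within three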;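 further: channel opened by potassium depolarization with thallium stimulus after 20 min compound exposure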
KCNK3 block = human KCNK3 channel inhibitors, primary screen, CHO cells, FluxOR thallium flux, B-score. Potassium channel subfamily K member 3 (Homo sapiens), O14649. FluxOR fluorescence; stronger effect = lower value. B-score at 10 µM. 0.84% of 340,000 active. AID 602410, 2012;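 active means B-score under library mean minus 4 SD, starting fluorescence ratio at most library mean plus 5 SD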;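 further: more negative B-score means stronger inhibition of thallium flux through KCNK3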
Target sequence (O14649 whole entry, looked up): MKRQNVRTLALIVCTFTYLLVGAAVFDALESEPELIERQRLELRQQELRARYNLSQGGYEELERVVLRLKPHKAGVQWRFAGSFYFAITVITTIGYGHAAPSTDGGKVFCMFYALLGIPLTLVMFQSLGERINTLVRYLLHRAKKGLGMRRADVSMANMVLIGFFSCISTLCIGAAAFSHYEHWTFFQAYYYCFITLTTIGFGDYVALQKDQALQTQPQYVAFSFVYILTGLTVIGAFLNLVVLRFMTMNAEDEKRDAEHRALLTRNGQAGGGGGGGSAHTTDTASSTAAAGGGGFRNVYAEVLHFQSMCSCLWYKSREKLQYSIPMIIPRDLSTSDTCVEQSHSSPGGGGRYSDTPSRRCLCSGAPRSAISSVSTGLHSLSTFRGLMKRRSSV
KCNQ1 inh valid = KCNQ1 potassium channel inhibitors, confirmation, cell-based, Tl flux, duplicate | KCNQ1 cell line, FluxOR thallium flux fluorescence | AID 588353, 2011 | inhibition, % at 10 µM | 93% of 1,600 active | shares compounds with KCNQ1 inh;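 active means primary screen active, with duplicate mean exceeding buffer control mean plus 3 SD of buffer wells, cut at about 28% in these data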;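 further: 0% = buffer control ratio and 100% = XE991 inhibitor control ratio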
CHO KCNQ1 ctr = thallium flux effects in parental CHO cells, counter-screen for KCNQ1 inhibitor project, cell-based, Tl flux | shares compounds with KCNQ1 inh | parental CHO-K1, FluxOR thallium flux fluorescence ratio; stronger effect = lower value; zero means no signal rise above baseline | fluorescence ratio (Tl flux) at 10 µM | 21% of 1,600 active | AID 588366, 2011;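 active means mean of duplicate thallium-flux fluorescence ratios in parental host cells more than 5 SD below the buffer control mean, cut at about 0.38 in these data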;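 further: ratio is peak minus minimum fluorescence divided by baseline fluorescence; actives read low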
KCNQ1 APC inh = KCNQ1 channel inhibitors, confirmation, orthogonal assay, cell-based, automated electrophysiology | shares compounds with KCNQ1 inh | KCNQ1-CHO cells, automated patch clamp current | calls only at 10 µM | 20% of 490 active;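 active means KCNQ1 current drop exceeding 3 SD of negative control wells, seen in both duplicate runs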;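 further: steady state current during a 2 s step from -80 to +40 mV; negative values mean current inhibition and positive values mean potentiation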
KCNQ2 spec = KCNQ2 channel inhibition, selectivity assay for KCNQ1 inhibitor project, cell-based | shares compounds with KCNQ1 inh | KCNQ2 cells, FluxOR thallium flux fluorescence | inhibition, % at 10 µM | 71% of 1,600 active | AID 651746, 2012;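 active means mean percent inhibition of the KCNQ2 thallium signal more than 5 SD above the buffer-only control wells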;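 further: KCNQ2 expressed in CHO cells; 0% = buffer control wells and 100% = XE-991 inhibitor control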
KCNQ1 KCNE1 spec = KCNQ1/KCNE1 channel inhibition, selectivity assay for KCNQ1 inhibitor project, CHO-K1 cells, thallium flux, FluxOR | shares compounds with KCNQ1 inh | FluxOR thallium flux fluorescence | inhibition, % at 10 µM | 77% of 1,600 active | AID 652147, 2013;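 active means mean percent inhibition of duplicate wells above the buffer-only control mean plus 3 SD of those controls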;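 further: 0% = buffer only wells and 100% = XE-991 inhibitor control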
Numbers without * were called inactive; i = inactive; nt = no result shown; + = active, no number. Hits are enriched below; roughly 3.1% of the tested compounds scored in any of these assays.

SMILES	KCNK9 block	hERG rescue	KCNQ1 act	KCNQ1 inh	KCNK3 block	KCNQ1 inh valid	CHO KCNQ1 ctr	KCNQ2 spec	KCNQ1 KCNE1 spec	others
Nc1nc(Cl)cc(N2CCC(c3cc(-c4ccc(Cl)cc4Cl)n[nH]3)CC2)n1	i	-14.8	i	6*	i	135.5*	0.369*	112.7%*	174.5%*
COC(=O)c1ccccc1N/C=C1\CCc2c(c(C)nn2-c2ccccn2)C1=O	i	-14.7	i	6*	i	95.5*	0.506	96.7%*	141.0%*	KCNQ1 APC inh=i
O=C(C/C=N/OCc1ccc(Cl)cc1Cl)c1ccccc1	i	-19.3	i	i	i	nt	nt	nt	nt
COc1cccc(Nc2nc(NCC3CCCO3)c3ccccc3n2)c1 (centres undefined)	i	-29.7	i	6*	i	81.5*	0.456	105.0%*	152.5%*
O=[N+]([O-])c1ccc(Nc2ccccc2)c2nonc12	i	-2.8	i	i	i	nt	nt	nt	nt
COc1ccc(C2(C)NC(=O)N(CC3CCCCC3)C2=O)cc1 (centres undefined)	i	-4.6	i	i	i	nt	nt	nt	nt
CCc1[nH]nc2c1C1(CCN(C(=O)OCc3ccccc3)CC1)C(C#N)=C(N)O2	i	-8.0	i	i	i	nt	nt	nt	nt
COc1ccc(CNC(=O)CCN2C(=O)[C@@H]3Cc4ccccc4CN3C2=O)cc1	i	-12.0	i	i	i	nt	nt	nt	nt
CC1(C)Cc2c(cnn2-c2ccc(F)cc2)C(NC(=O)C2CCC2)C1 (centres undefined)	i	-5.7	i	8*	i	103.0*	0.455	70.0%*	111.5%*	KCNQ1 APC inh=+
COc1cc2c(cc1OC)C(c1cc(Br)c(OC)c(OC)c1)CC(=O)N2 (centres undefined)	i	-7.1	i	i	i	nt	nt	nt	nt
CC(C)Oc1ccc(-c2nc(NCC3CCCO3)c3ccccc3n2)cc1 (centres undefined)	i	-14.2	i	8*	i	98.5*	0.456	108.3%*	120.5%*	KCNQ1 APC inh=i
O=c1[nH]c(=O)n(-c2ccc(F)cc2)c2c1C(C(F)(F)F)(C(F)(F)F)N=C(c1ccc(F)cc1)N2	i	-9.6	i	6*	i	57.0*	0.517	64.3%*	i
Cc1ccc(NC(=S)NCCSc2ccc(Cl)cc2)cc1	i	-3.0	i	i	i	nt	nt	nt	nt
CC1=CC(=O)C(C(C)=Nc2ccccc2[N+](=O)[O-])C(=O)O1 (centres undefined)	nt	nt	nt	nt	i	nt	nt	nt	nt
CC1(C)Oc2ccc(C(=O)NNC(=O)Nc3ccccc3)cc2NC1=O	i	0.6	i	i	i	nt	nt	nt	nt
C=CCn1c(SCc2c(C)noc2C)nc2sc3c(c2c1=O)CCCC3	i	-10.4	i	7*	i	80.5*	0.392	90.3%*	146.0%*
O=C1c2ccc(Br)cc2C(=O)N1c1ccc(Cc2ccncc2)cc1	i	-9.9	i	15*	i	140.0*	0.497	99.3%*	127.5%*	KCNQ1 APC inh=i
Cc1ccc(OCc2cc(C(=O)N3CCCC3)no2)cn1	i	-10.3	i	i	i	nt	nt	nt	nt
O=C(NN=Cc1ccc(Cl)cc1Cl)C1CC1	nt	nt	nt	nt	i	nt	nt	nt	nt
COc1ccc(C(=O)C2CCCN(Cc3cc(C)c(O)c(C)c3)C2)c(OC)c1 (centres undefined)	i	-6.0	i	i	i	nt	nt	nt	nt
Cc1nnc(NC(=O)c2ccc(Br)o2)s1	i	-9.3	i	i	i	nt	nt	nt	nt
Cc1cn(CC(=O)NCCc2c[nH]c3ccccc23)c(=O)[nH]c1=O	nt	nt	nt	nt	i	nt	nt	nt	nt
COc1ccc(C)cc1NC(=O)CCCN1C(=S)NC(C)(C)CC1C (centres undefined)	i	-11.9	i	6*	i	0.0	0.482	i	i
NC(=O)SCC(=O)Nc1ccc(Cl)c(Cl)c1	nt	nt	nt	nt	i	nt	nt	nt	nt
CN(C)C1=NC[C@H](Cc2ccccc2)N1CC1CCC(C(C)(C)C)CC1 (some centres undefined)	i	-6.6	i	7*	i	97.5*	0.432	111.3%*	69.5%*
SMILES	KCNK9 block	hERG rescue	KCNQ1 act	KCNQ1 inh	KCNK3 block	KCNQ1 inh valid	CHO KCNQ1 ctr	KCNQ2 spec	KCNQ1 KCNE1 spec	others
Cc1cc(C(=O)NC2CCCc3c2cnn3-c2ccc(C)c(C)c2)n(C)n1 (centres undefined)	i	-14.7	i	11*	i	101.5*	0.466	90.7%*	84.5%*	KCNQ1 APC inh=i
O=C(Nc1ccccc1)c1ccc(S(=O)(=O)NCc2ccco2)cc1	i	-6.7	i	i	i	nt	nt	nt	nt
FC(F)(F)c1cccc(NC(=S)NCC2COc3ccccc3O2)c1 (centres undefined)	i	-22.3	i	7*	i	58.5*	0.49	64.7%*	43.5%*
CCOC(=O)CSc1nc(C(C)C)nc2sc(C)c(C)c12	i	-8.4	i	i	i	nt	nt	nt	nt
Cc1ccc(Cl)cc1N1CCN(S(=O)(=O)c2ccc3c(c2)OCCO3)CC1	i	-0.3	i	7*	i	113.0*	0.395	78.0%*	128.0%*
Cc1noc(C)c1CSCC(=O)Nc1cc(Cl)ccc1N1CCCCC1	i	-12.9	i	8*	i	125.0*	0.378*	121.0%*	174.5%*
COCc1cc(N2CCOCC2)nc(-c2ccccc2)n1	i	-4.2	i	i	i	nt	nt	nt	nt
CCCc1cc(C(=O)N2CCN(C(c3ccccc3)c3ccccc3)CC2)no1	i	-11.5	i	10*	i	125.5*	0.401	106.3%*	162.5%*	KCNQ1 APC inh=i
Cc1ccc(NC(=O)COc2cccc(C)c2C)cc1S(=O)(=O)N1CCCCCC1	i	-14.2	i	6*	i	85.0*	0.427	119.3%*	134.5%*
